Drawing on PubChem BioAssay, this text covers GFP response vs DMSO, GFP response relative to DMSO and GFP response, % of DMSO for twelve compounds.

Assay [1] in a line: hit retest on RPL19A-GFP reporter strain – cell-based, S. cerevisiae, flow cytometry, cherry picks, mother/daughter gates, confirmation (AID 2270;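 active = GFP response below 50% of the DMSO control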). The following applies: 3 h, at 10 µM, stronger effect = lower value, 100 = same GFP as DMSO wells. For orientation: In flow cytometry, cells or beads pass a laser one at a time.
Assay [2] can be described thus: yeast TOR pathway reporter LAP4-GFP change – cell-based, cherry picks, flow cytometry, mother/daughter gates, confirmation (AID 2271;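 active = GFP response above 150% of the DMSO control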;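 note: ratio of sample to DMSO plate mean so 100% equals DMSO level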). As to conditions: S. cerevisiae LAP4-GFP strain, 3 h, at 10 µM, stronger effect = higher value, 100 means same as DMSO control. In short, it runs like this: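 Test system: GFP-fusion yeast strain. Medium: synthetic complete (SC) yeast growth medium. Timing: 3 h treatment at 30 °C with rotation. Measured by: GFP by flow cytometry. Control set: positive rapamycin (400 ng/mL), negative DMSO.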

Assay [3] is described as follows: TOR pathway reporter MEP2-GFP, retest of hits – S. cerevisiae, flow cytometry GFP, cherry picks, confirmation (AID 2272;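 active = GFP response above 150% of the DMSO control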;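 note: ratio of well signal to plate DMSO mean so 100% equals DMSO level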). As to conditions: S. cerevisiae MEP2-GFP strain, 3 h, at 10 µM, stronger effect = higher value.
A short description of assay [4]: yeast AGP1-GFP fluorescence change, single-dose – cell-based, flow cytometry, S. cerevisiae, cherry picks, confirmation (AID 2273).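 Note: median GFP channel fluorescence over the whole cell population gate.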 The following applies: S. cerevisiae AGP1-GFP strain, 3 h, at 10 µM.
Assay [5] is described as follows: TOR pathway CIT2 reporter hit retest – S. cerevisiae, GFP fusion, cherry picks, mother/daughter gates, confirmation (AID 2274). As to conditions: S. cerevisiae CIT2-GFP strain, flow cytometry, 3 h, at 10 µM, stronger effect = higher value.
Where [6] appears, read: measured here: daughter cell gate.
The mark [7] stands for this setting: measured here: mother cell gate.
The mark [8] stands for this setting: measured here: daughter cell gate response.
Where [9] appears, read: measured here: mother cell gate response.

Active and inactive are the calls of the source.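 Rule for the calls, unless noted: active = GFP response above 150% of the DMSO level; inconclusive = fewer than 70 events counted for a yeast strain; inactive = the rest.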

Regarding `O=C(Oc1oc(-c2ccco2)nc1C=Nc1ccccc1)c1ccoc1`, the GFP response vs DMSO was 99.6% (inactive) in assay [1], 99.8% in assay [1] (setting [6]), 96.9% in assay [1] (setting [7]) and 108% (inactive) in assay [3]. The GFP response relative to DMSO in assay [2] is 198% (active); in assay [2] (setting [8]), 172%; in assay [2] (setting [9]) it was 198%. Further, the GFP response, % of DMSO in assay [4] was 98.2% (inactive); in assay [5], 98.6% (inactive); in assay [5] (setting [6]), 103%; in assay [5] (setting [7]) it was 91.5%.

For the compound `O=C1C(Cl)=C(Nc2ccc(F)cc2)C(=O)N1CCc1ccccc1`, the GFP response vs DMSO in assay [1] was 100% (inactive); in assay [1] (setting [6]), 99.3%; in assay [1] (setting [7]) it was 101%; in assay [3] it was 101% (inactive). Further, the figures for the GFP response relative to DMSO in assay [2], in assay [2] (setting [8]) and in assay [2] (setting [9]) were 95.7% (inactive), 95.9% and 96.2%, respectively. In addition, the GFP response, % of DMSO in assay [4] was 104% (inactive); in assay [5], 100% (inactive); in assay [5] (setting [6]) it was 101%; in assay [5] (setting [7]), 99.3%.

Turning to `COc1cc(/C=C2\N=C(c3c(-c4ccccc4)noc3C)OC2=O)ccc1OC(C)=O`, the GFP response vs DMSO in assay [1] was 98.6% (inactive); in assay [1] (setting [6]) it was 100%; in assay [1] (setting [7]), 98.9%; in assay [3], 100% (inactive). The GFP response relative to DMSO in assay [2] was 91.5% (inactive); in assay [2] (setting [8]), 92.8%; in assay [2] (setting [9]), 89.7%. Besides, the GFP response, % of DMSO in assay [4] was 99.3% (inactive); in assay [5], 103% (inactive); in assay [5] (setting [6]) it was 103%; in assay [5] (setting [7]) it was 101%.

Regarding `COC(=O)c1ccccc1Sc1ncnc2onc(C)c12`, the GFP response vs DMSO was 101% (inactive) in assay [1], 100% in assay [1] (setting [6]), 101% in assay [1] (setting [7]) and 120% (inactive) in assay [3]. Also, the GFP response relative to DMSO in assay [2] is 111% (inactive); in assay [2] (setting [8]), 106%; in assay [2] (setting [9]) it was 112%. In addition, the GFP response, % of DMSO in assay [4] is 93.2% (inactive); in assay [5], 108% (inactive); in assay [5] (setting [6]) it was 106%; in assay [5] (setting [7]), 107%.

In the case of `Clc1cnc(N/N=C/c2cccs2)c(Cl)c1`, the GFP response vs DMSO in assay [1] was 105% (inactive); in assay [1] (setting [6]) it was 100%; in assay [1] (setting [7]), 103%; in assay [3] it was 126% (inactive). The GFP response relative to DMSO was 178% (active) in assay [2], 158% in assay [2] (setting [8]) and 172% in assay [2] (setting [9]). The GFP response, % of DMSO is 98.2% (inactive) in assay [4], 103% (inactive) in assay [5], 110% in assay [5] (setting [6]) and 97.1% in assay [5] (setting [7]).

On to `COc1ccc(C(=O)/C=C/c2ccccc2C(F)(F)F)cc1`, for which the GFP response vs DMSO is 100% (inactive) in assay [1], 99.1% in assay [1] (setting [6]), 99.5% in assay [1] (setting [7]) and 100% (inactive) in assay [3]. Besides, the GFP response relative to DMSO in assay [2] was 99.2% (inactive); in assay [2] (setting [8]), 99.2%; in assay [2] (setting [9]) it was 98.3%. Further, the GFP response, % of DMSO is 99.7% (inactive) in assay [4], 107% (inactive) in assay [5], 106% in assay [5] (setting [6]) and 107% in assay [5] (setting [7]).

Take `S=c1[nH]nc(NCCCN2CCOCC2)s1`: the GFP response vs DMSO in assay [1] is 96% (inactive); in assay [1] (setting [6]), 97.1%; in assay [1] (setting [7]), 95.1%; in assay [3], 103% (inactive). The results for the GFP response relative to DMSO in assay [2], in assay [2] (setting [8]) and in assay [2] (setting [9]) were 101% (inactive), 101% and 102%, respectively. For the same compound, the GFP response, % of DMSO in assay [4] is 106% (inactive); in assay [5], 102% (inactive); in assay [5] (setting [6]) it was 100%; in assay [5] (setting [7]), 103%.

Turning to `Cc1[nH][nH]c(=O)c1C(c1ccc(-c2ccc(Cl)c(Cl)c2)o1)c1c(C)[nH][nH]c1=O`, the GFP response vs DMSO is 104% (inactive) in assay [1], 104% in assay [1] (setting [6]), 101% in assay [1] (setting [7]) and 130% (inactive) in assay [3]. Moreover, the GFP response relative to DMSO in assay [2] was 173% (active); in assay [2] (setting [8]), 142%; in assay [2] (setting [9]), 169%. In addition, the GFP response, % of DMSO in assay [4] is 115% (inactive); in assay [5], 103% (inactive); in assay [5] (setting [6]) it was 105%; in assay [5] (setting [7]) it was 102%.

As for `CCC(=O)Nc1ccc(NC(=O)c2cc3ccccc3o2)cc1`, the GFP response vs DMSO was 103% (inactive) in assay [1], 99.3% in assay [1] (setting [6]), 104% in assay [1] (setting [7]) and 101% (inactive) in assay [3]. In addition, the GFP response relative to DMSO in assay [2] was 99.5% (inactive); in assay [2] (setting [8]), 99.1%; in assay [2] (setting [9]), 98.4%. Moreover, the GFP response, % of DMSO in assay [4] was 101% (inactive); in assay [5] it was 97.3% (inactive); in assay [5] (setting [6]), 95.6%; in assay [5] (setting [7]), 96.8%.

As to `N/C(Cc1ccc(Cl)cc1)=N\OC(=O)c1cccc2ccccc12`, the GFP response vs DMSO in assay [1] is 96.2% (inactive); in assay [1] (setting [6]), 82.1%; in assay [1] (setting [7]), 82.6%; in assay [3], 126% (inactive). Further, the GFP response relative to DMSO is 199% (active) in assay [2], 127% in assay [2] (setting [8]) and 188% in assay [2] (setting [9]). Also, the GFP response, % of DMSO in assay [4] was 88.1% (inactive); in assay [5] it was 139% (inactive); in assay [5] (setting [6]) it was 97.4%; in assay [5] (setting [7]), 127%.

As to `C(=N\Nc1ccccn1)/c1c[nH]c2ccccc12`, the GFP response vs DMSO was 103% (inactive) in assay [1], 102% in assay [1] (setting [6]), 104% in assay [1] (setting [7]) and 101% (inactive) in assay [3]. The figures for the GFP response relative to DMSO in assay [2], in assay [2] (setting [8]) and in assay [2] (setting [9]) were 97% (inactive), 95.9% and 96.2%, respectively. Further, the GFP response, % of DMSO in assay [4] was 104% (inactive); in assay [5], 100% (inactive); in assay [5] (setting [6]), 99.2%; in assay [5] (setting [7]), 98.1%.

As for `O=C1ON=C(c2ccccc2)/C1=C\c1ccco1`, the GFP response vs DMSO in assay [1] was 101% (inactive); in assay [1] (setting [6]), 90.8%; in assay [1] (setting [7]), 87%; in assay [3], 124% (inactive). For the same compound, the GFP response relative to DMSO in assay [2] is 168% (active); in assay [2] (setting [8]), 143%; in assay [2] (setting [9]), 165%. Moreover, the GFP response, % of DMSO in assay [4] is 93.2% (inactive); in assay [5], 82.2% (inactive); in assay [5] (setting [6]), 89.9%; in assay [5] (setting [7]), 70.8%.
